Assay results published in ChEMBL document CHEMBL4316599, “Synthesis, in vitro and in vivo biological evaluation of substituted 3-(5-imidazo[2,1-b]thiazolylmethylene)-2-indolinones as new potent anticancer agents” (Eur J Med Chem, 2019).
The source made the active and inactive calls. The rule behind the calls is not given here.

How the values were obtained:
E0771 = experiment: Antitumor activity mouse E0771 cells implanted in C57BL/6 mouse assessed tumor growth inhibition at 15 mg/kg, ip dosed every other day for 20 days relative to control; assay type: functional; conditions: 480 h, read-out: TGI
How it was run: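 Syngeneic allograft: C57BL/6 mice, six weeks old, given 2.5×10^5 BL6-B16 or E0771 cells subcutaneously in the dorsolateral flank in PBS. Dosing began at about 100 mm³. Test compound or reference was given intraperitoneally every other day in 50 μL DMSO, with DMSO vehicle controls. Tumor volume was compared with the vehicle group, 5 animals per group, mean ± SEM, by 2-way ANOVA with Bonferroni correction.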

HeLa [1] = experiment: Cell cycle arrest in human HeLa cells assessed as decrease in cdc2 phosphorylation at 50 to 250 nM after 24 hrs by Western blot analysis; assay type: functional, cell-based
How it was run: (§1)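 HeLa cells treated 24 h, washed in ice-cold PBS and lysed on ice 30 min. Lysates were spun at 15000 x g, 4 °C. 10 µg protein run on SDS-PAGE and blotted to PVDF. Blots were blocked in 5% BSA overnight at 4 °C and probed 2 h at room temperature. Detection by HRP-secondary and ECL, with bands normalized to β-actin as fold of untreated. Three independent experiments, one-way ANOVA/Dunnett.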

Tubulin = Tubulin (Bos taurus, UniProt Q6B856+Q862L2+Q862F3); experiment: Inhibition of bovine brain tubulin polymerization after 20 mins by spectrophotometric analysis
How it was run: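 Bovine brain tubulin (10 μM) in glutamate buffer preincubated with varying compound levels at 30 °C, then chilled to 0 °C. GTP added to 0.4 mM final, then warmed to 30 °C. Assembly followed by turbidity at 350 nm. IC50 is the concentration halving the extent of assembly after 20 min.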

A549 [2] = experiment: Cell cycle arrest in human A549 cells assessed as reduction in accumulation of cells at S phase up to 600 nM after 24 hrs by propidium iodide staining-based flow cytometric analysis; assay type: functional
How it was run: (§2)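 Cells exposed to a range of concentrations for 24 h (HeLa at 5×10^5 cells), then fixed in ice-cold 70% ethanol. Lysis buffer with RNase A and 0.1% Triton X-100 was applied before PI staining. DNA content was read by flow cytometry and G1/S/G2/M fractions taken from DNA histograms. Mean ± SEM of two independent experiments.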

Ovarian carcinoma cell = experiment: Cytotoxicity against human ovarian cancer cells after 48 hrs by SRB assay; assay type: functional
How it was run: (§3)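 NCI-60 screen: single-dose pass at 10^-5 M, then a five-concentration assay from 10^-9 to 10^-4 M (highest 100 μM). Exposure was 48 h under standard NCI protocols. GI50, TGI and LC50 were derived per cell line and averaged by subpanel. Repeated tests are the mean of two experiments.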

HeLa [3] = experiment: Induction of apoptosis in human HeLa cells assessed as increase in caspase-3 activity at 50 to 250 nM after 24 hrs by Western blot analysis; assay type: functional, cell-based; how it was run: as §1
CNS carcinoma cell = experiment: Cytotoxicity against human CNS cancer cells after 48 hrs by SRB assay; assay type: functional; how it was run: as §3
Melanoma cell line = experiment: Cytotoxicity against human melanoma cells after 48 hrs by SRB assay; assay type: functional; how it was run: as §3
HeLa [4] = experiment: Induction of apoptosis in human HeLa cells assessed as decrease in Mcl-1 levels at 50 to 250 nM after 24 hrs by Western blot analysis; assay type: functional, cell-based; how it was run: as §1
A549 [5] = experiment: Cell cycle arrest in human A549 cells assessed as reduction in accumulation of cells at G1 phase up to 600 nM after 24 hrs by propidium iodide staining-based flow cytometric analysis; assay type: functional; how it was run: as §2
HeLa [6] = experiment: Induction of ROS generation in human HeLa cells at 250 nM after 12 to 24 hrs by H2-DCFDA staining-based assay; assay type: functional, cell-based
How it was run: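 HeLa cells treated 6, 12, 24 or 48 h, then loaded with H2-DCFDA and analysed by flow cytometry for ROS. Mean ± SEM of three independent experiments, compared against control.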

[7] = Cytotoxicity against human PBL after 72 hrs by MTT assay; assay type: cell-based; conditions: peripheral blood lymphocytes (PBL)
How it was run: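 Lymphocytes from healthy donors were isolated on a Lymphoprep gradient and held overnight in RPMI-1640 with 10% FBS. Non-adherent cells were set at 5×10^5 cells/mL, either resting or stimulated with 2.5 μg/mL PHA. Cells were exposed to a range of compound concentrations for 72 h and viability read by MTT. GI50 is the mean ± SEM of three separate experiments.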

K562 [8] = experiment: Cell cycle arrest in human K562 cells assessed as mitotic index at IC50 by Giemsa staining-based assay (reference value: 3%); assay type: functional
HT-29 [9] = experiment: Cell cycle arrest in human HT-29 cells assessed as accumulation of cells at G2/M phase after 24 hrs by propidium iodide staining-based flow cytometric analysis; assay type: functional; how it was run: as §2
K562 [10] = experiment: Cell cycle arrest in human K562 cells assessed as mitotic index at 10 times IC50 by Giemsa staining-based assay (reference value: 3%); assay type: functional
A549 [11] = experiment: Cell cycle arrest in human A549 cells assessed as accumulation of cells at G2/M phase at 50 nM after 24 hrs by propidium iodide staining-based flow cytometric analysis relative to control; assay type: functional; how it was run: as §2
[12] = Toxicity in C57BL/6 mouse implanted with mouse E0771 cells assessed as effect on body weight at 7.5 to 15 mg/kg, ip dosed every day for 20 days; assay type: organism-based; conditions: in vivo, 480 h, in the assay text read “every other day” for “every day”
How it was run: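 C57BL/6 mice, six weeks old, received 2.5×10^5 BL6-B16 or E0771 cells s.c. in the dorsolateral flank in PBS. Dosing began once tumours reached about 100 mm³: 7.5 or 15 mg/kg i.p. every other day in 50 μL DMSO. Vehicle and CA-4P 30 mg/kg served as controls. Body weight was monitored, with 5 animals per group.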

NSCLC = experiment: Cytotoxicity against human NSCLC cells after 48 hrs by SRB assay; assay type: functional; how it was run: as §3
Breast carcinoma cell = experiment: Cytotoxicity against human breast cancer cells after 48 hrs by SRB assay; assay type: functional; how it was run: as §3
HT-29 [13] = experiment: Cell cycle arrest in human HT-29 cells assessed as accumulation of cells at G2/M phase at 50 nM after 24 hrs by propidium iodide staining-based flow cytometric analysis relative to control; assay type: functional; how it was run: as §2
HeLa [14] = experiment: Cell cycle arrest in human HeLa cells assessed as accumulation of cells at G2/M phase at 50 nM after 24 hrs by propidium iodide staining-based flow cytometric analysis relative to control; assay type: functional; how it was run: as §2
[15] = Cytotoxicity against human COLON cells after 48 hrs by SRB assay; assay type: functional; how it was run: as §3
B16-BL6 = experiment: Growth inhibition of mouse B16-BL6 cells after 72 hrs by MTT assay; assay type: functional; conditions: B16-BL6, 72 h
How it was run: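 Murine BL6-B16 melanoma and EO771 breast tumor cells were exposed to compound for 72 h. GI50 is reported ± error.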

HeLa [16] = experiment: Induction of apoptosis in human HeLa cells assessed as increase in caspase-9 activity at 50 to 250 nM after 24 hrs by Western blot analysis; assay type: functional, cell-based; how it was run: as §1
[17] = read-out: LC50 (the source's name)

With `O=C1Nc2c(ccc3ccccc23)C1=Cc1c(-c2ccncc2)nc2sccn12` the inhibition in vivo at 15 mg/kg (E0771) was 56.8%, the Activity (HeLa [1]) was “Active” and the IC50 (Tubulin) was 14 µM. The Activity (A549 [2]) was “Active”, the GI50 (Ovarian carcinoma cell) was 0.05 µM and the LC50 (50% lethal concentration) (Ovarian carcinoma cell) was 80 µM. The TGI (Ovarian carcinoma cell) was 73.8 µM, the Activity (HeLa [3]) was “Active” and the GI50 (CNS carcinoma cell) was 0.04 µM. The TGI (CNS carcinoma cell) was 79.8 µM, the CC50 (CNS carcinoma cell; [17]) was 94.3 µM and the GI50 (Melanoma cell line) was 7.16 µM. For the same compound, the TGI (Melanoma cell line) was 72.9 µM, the CC50 (Melanoma cell line; [17]) was 95.3 µM and the Activity (HeLa [4]) was “Active”. For the same compound, the Activity (A549 [5]) was “Active”, the Activity (HeLa [6]) was “Active” and the GI50 at 72 h [7] was 4.5 µM. The Activity (K562 [8]) was 12%, the Activity (HT-29 [9]) was “Dose-dependent effect” and the Activity (K562 [10]) was 58%. The Activity (A549 [11]) was >80%, the Activity [12] was “Non-Toxic” and the GI50 (NSCLC) was 11.1 µM. For the same compound, the LC50 (NSCLC) was 97.9 µM, the TGI (NSCLC) was 79.9 µM and the GI50 (Breast carcinoma cell) was 0.04 µM. For the same compound, the LC50 (concentration killing 50% of cells) (Breast carcinoma cell) was 99 µM, the TGI (Breast carcinoma cell) was 71.3 µM and the Activity (HT-29 [13]) was >80%. The Activity (HeLa [14]) was >80%, the GI50 [15] was 0.03 µM and the TGI [15] was 39.9 µM. The CC50 [15, 17] was 77 µM, the GI50 (B16-BL6) was 0.305 µM and the Activity (HeLa [16]) was “Active”.
